PRMT1 inh = PRMT1 methyltransferase inhibitors, primary screen, biochemical, fluorescence polarization. AID 652257, 2013. inhibition, % at 2.79 µM. Protein arginine N-methyltransferase 1 (Homo sapiens), Q99873. 1.3% of 370,000 active. recombinant PRMT1, activity-based probe fluorescence polarization;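 active means inhibition above about 21% made by adding two undisclosed values, limit read from the data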
ABHD5-PLIN5 inh = ABHD5-PLIN5 interaction inhibitors, primary screen, cell lysate, split luciferase complementation, luminescence; Perilipin-5 (Homo sapiens) + 1-acylglycerol-3-phosphate O-acyltransferase ABHD5 (Homo …; Split G. princeps luciferase complementation, 4 h; inhibition, % at 4 µM; 0.78% of 360,000 active; AID 602281, 2012;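 active means inhibition above the mean inhibition across every tested compound plus 3 SD, cut at about 22% in these data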
LEDGF integ inh = blockers of LEDGF/p75-dependent integrase strand transfer – biochemical, TR-FRET, high throughput, primary screen; HIV-1 integrase (with human LEDGF/p75); TR-FRET IN-LEDGF/p75 DNA integration, Eu/Cy5; inhibition, % at 3.7 µM; 0.64% of 370,000 active; AID 743269, 2014;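 active means inhibition above the screen-wide mean plus 3 SD, cut at about 13% in these data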;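 further: signal is the Cy5 over europium emission ratio at 671 and 618 nm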
MBD2 DNA inh = inhibitors of MBD2 binding to methylated DNA, primary screen, biochemical, TR-FRET, DNA-binding domain, human; MBD2 binding to methylated oligonucleotide; Methyl-CpG-binding domain protein 2 (Homo sapiens), Q9UBB5; 0.31% of 370,000 active; inhibition, % at 4.4 µM; in the data active means inhibition above about 13%
Target sequence (Q9UBB5 whole entry, looked up, the tested form may be a part): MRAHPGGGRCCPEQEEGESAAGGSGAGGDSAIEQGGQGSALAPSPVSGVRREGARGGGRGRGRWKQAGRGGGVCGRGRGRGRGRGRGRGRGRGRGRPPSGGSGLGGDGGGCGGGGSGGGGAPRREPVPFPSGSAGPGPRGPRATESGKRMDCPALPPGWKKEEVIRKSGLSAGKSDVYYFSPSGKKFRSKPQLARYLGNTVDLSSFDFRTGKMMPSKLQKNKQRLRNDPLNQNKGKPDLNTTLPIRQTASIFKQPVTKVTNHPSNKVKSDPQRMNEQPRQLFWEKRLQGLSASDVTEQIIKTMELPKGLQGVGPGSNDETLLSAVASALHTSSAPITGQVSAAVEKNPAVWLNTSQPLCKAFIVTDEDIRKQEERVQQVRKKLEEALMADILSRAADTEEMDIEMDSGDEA
RBBP9 inhibitor = human RBBP9 inhibitors, primary screen, biochemical, fluorescence polarization, FP-Rh probe, HTS | Serine hydrolase RBBP9 (Homo sapiens), O75884 | recombinant RBBP9 | inhibition, % at 7.94 µM | 0.2% of 220,000 active | AID 1515, 2009;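 active means inhibition above the campaign mean of all tested compounds plus 3 SD, cut at about 14% in these data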
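Measured by – fluorescence polarization · Test system – RBBP9 protein · Input – 2.5 µM RBBP9 dispensing solution, before mixing · Measure – percent inhibition from mP, scaled between DMSO and no-protein wells · Benchmarks – DMSO-treated enzyme wells and wells lacking RBBP9 · Times – preincubation 30 min plus labeling 45 min at 25 °C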
UHRF1 binding = UHRF1 methylated DNA binding inhibitors, primary screen, counter-screen for MBD2 inhibitor project, biochemical, TR-FRET, human UHRF1, single concentration; UHRF1 binding to methylated oligo; 0.75% of 370,000 active; E3 ubiquitin-protein ligase UHRF1 (Homo sapiens), Q96T88; AID 687016, 2013; inhibition, % at 4.4 µM; in the data active means inhibition above about 21%;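 further: UHRF1 SRA domain binding a hemimethylated CpG hairpin DNA probe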
Each line names hits and unclear results; the compound was inactive in the other large screens. Rows were chosen to be rich in hits. Some 3.1% of all compounds tested hit in one or more screens of this group.

COc1ccccc1C(=O)COC(=O)c1ccc(N(C)C)cc1	UHRF1 binding 100
CC(=O)Nc1ccc(OCC(C)CN2CCC(C(O)(c3ccccc3)c3ccccc3)CC2)cc1 (configuration not stated)	none (no result: ABHD5-PLIN5 inh, RBBP9 inhibitor)
CC(COc1cc(F)cc(F)c1)CN1CCC(C(O)(c2ccccc2)c2ccccc2)CC1 (configuration not stated)	none (no result: ABHD5-PLIN5 inh, RBBP9 inhibitor)
CNC(=O)CN(c1cc(C)ccc1OC)S(=O)(=O)c1ccc(C)cc1	UHRF1 binding 41
CC(C)c1nnc(NC(=O)CCS(=O)(=O)Cc2ccccc2)s1	none (no result: RBBP9 inhibitor)
c1ccc(CC(Nc2cccnc2)c2ccccc2)cc1 (configuration not stated)	none (no result: ABHD5-PLIN5 inh, RBBP9 inhibitor)
COc1ccc(/C=C/C(=O)O)cc1Cl	UHRF1 binding 43
O=C(c1ccccc1)N1CCN(C(=O)c2ccc([N+](=O)[O-])cc2)CC1	none
COc1cc(OC)cc(C(C)c2ccc(-c3ccccc3)cc2)c1 (configuration not stated)	none (no result: ABHD5-PLIN5 inh, RBBP9 inhibitor)
O=C1[C@@H](CCc2ccccc2)[C@@H]2c3ccccc3C=NN2[C@@H]2c3ccccc3C=NN12	none (no result: ABHD5-PLIN5 inh, RBBP9 inhibitor)
CCCCn1c(=O)[nH]c2nc3cc(NC(C)=O)ccc3nc2c1=O	UHRF1 binding 44.7
C#CCN1C(=O)S/C(=C\c2ccc(-c3ccc(C(=O)O)cc3C)o2)C1=O	UHRF1 binding 41 (no result: RBBP9 inhibitor)
COc1ccc(N2C3=C(CC4=C2CC(C)(C)CC4=O)C(=O)CC(C)(C)C3)cc1	PRMT1 inh 23
Cc1nnc(NC(=O)CS(=O)(=O)Cc2ccccc2)s1	none (no result: RBBP9 inhibitor)
CC(C)CN1C(=O)N2CCc3ccccc3C2CS1(=O)=O (configuration not stated)	none (no result: ABHD5-PLIN5 inh, RBBP9 inhibitor)
CCC(=O)NC1=C(NC(C)c2ccccc2)C(=O)c2ccccc2C1=O (configuration not stated)	none
COc1ccc(-n2nnc3c(=O)n(CC(=O)N4CCCC4)cnc32)cc1	none
COc1ccc(-c2noc(CNC(=O)Nc3ccc(F)cc3)n2)cc1	UHRF1 binding 65
CCOc1cc(NC(=O)c2ccco2)c(OCC)cc1NC(=O)CCc1ccccc1OC	LEDGF integ inh 15.4
COC(=O)c1ccc2nc(-c3ccc(Cl)cc3)c(Cc3ccsc3)n2c1	UHRF1 binding 20.8 (no result: RBBP9 inhibitor)
Cc1ccc(C)c(NC(=O)COC(=O)CNC(=O)C2CCCCC2)c1	UHRF1 binding 52 (no result: RBBP9 inhibitor)
CN(C)CCCN(C(=O)c1ccc(S(=O)(=O)N2CCc3ccccc3C2)cc1)c1nc2ccc(F)cc2s1	none (no result: RBBP9 inhibitor)
COc1ccc(S[C@]2(C(=O)NCC(C)C)CC(=O)N[C@@H]2c2ccc(OC)cc2)cc1	none (no result: ABHD5-PLIN5 inh, RBBP9 inhibitor)
COc1ccc2c(c1)CC/C(=C\Nc1ccc3c(c1)OCO3)C2=O	PRMT1 inh 29
COc1ccc(NC(=O)c2cc3ccccn3n2)cc1	UHRF1 binding 30
COc1ccc2ccccc2c1C=Nn1c(-c2n[nH]c3c2CCC3)n[nH]c1=S	none (no result: ABHD5-PLIN5 inh, RBBP9 inhibitor)
COc1ccccc1N1CCN(C(=O)c2cc3c(C)nn(-c4ccccc4)c3s2)CC1	none (no result: ABHD5-PLIN5 inh, RBBP9 inhibitor)
COC(=O)[C@]12C[C@H](CC(=O)N3CCCCC3)C(=O)N(CCC3=CCCCC3)C1=C[C@H](C(C)C)O[C@@H]2C1CC1	none (no result: ABHD5-PLIN5 inh, RBBP9 inhibitor)
Cc1ccc(C(=O)/C=C/Nc2ccccn2)cc1	none
COc1ccc(C(=O)OCC(=O)c2ccc3c(c2)NC(=O)CO3)cc1OC	UHRF1 binding 58 (no result: RBBP9 inhibitor)
COC(=O)CCc1sc(Nc2ccccc2)nc1-c1ccc(OC)cc1	UHRF1 binding 37
COc1cc(C=Nn2c(-c3cc(-c4ccccc4)n[nH]3)n[nH]c2=S)ccc1OC(C)=O	PRMT1 inh 32.9 (no result: ABHD5-PLIN5 inh, RBBP9 inhibitor)
CCN(CC)S(=O)(=O)c1ccc(C)c(NC(=O)/C=C/c2cccs2)c1	UHRF1 binding 22
